Test results taken from ChEMBL document CHEMBL4257493, “Discovery of 7-hydroxyaporphines as conformationally restricted ligands for beta-1 and beta-2 adrenergic receptors” (Medchemcomm, 2018).

Experiments:
[1] = molecular target: 5-hydroxytryptamine receptor 7 (Homo sapiens, UniProt P34969); assay: Binding affinity to 5-HT7 receptor (unknown origin) assessed as inhibition of radioligand binding by radioligand competition binding assay
[2] = molecular target: Histamine H1 receptor (Homo sapiens) (UniProt P35367); assay: Binding affinity to histamine H1 receptor (unknown origin) assessed as inhibition of radioligand binding by radioligand competition binding assay; conditions: concentration not given here
Chain of Histamine H1 receptor (Homo sapiens) (P35367 whole entry): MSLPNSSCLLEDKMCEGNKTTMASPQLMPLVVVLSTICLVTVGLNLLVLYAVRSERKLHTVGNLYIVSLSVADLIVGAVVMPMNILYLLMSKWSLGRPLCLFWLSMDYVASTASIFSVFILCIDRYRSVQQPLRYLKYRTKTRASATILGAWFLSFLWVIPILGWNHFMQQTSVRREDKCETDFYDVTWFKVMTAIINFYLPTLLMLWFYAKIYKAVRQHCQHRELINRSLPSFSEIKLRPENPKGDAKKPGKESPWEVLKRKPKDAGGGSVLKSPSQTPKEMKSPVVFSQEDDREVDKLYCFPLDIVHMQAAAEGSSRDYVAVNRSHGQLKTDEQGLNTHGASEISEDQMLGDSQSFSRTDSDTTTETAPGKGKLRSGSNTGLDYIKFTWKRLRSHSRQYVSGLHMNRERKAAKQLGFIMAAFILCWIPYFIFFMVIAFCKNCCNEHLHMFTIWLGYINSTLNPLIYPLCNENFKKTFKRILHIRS

[3] = molecular target: 5-hydroxytryptamine receptor 1A (Homo sapiens, UniProt P08908); assay: Binding affinity to 5-HT1A receptor (unknown origin) assessed as inhibition of radioligand binding by radioligand competition binding assay
[4] = molecular target: 5-hydroxytryptamine receptor 1B (Homo sapiens, UniProt P28222); assay: Binding affinity to 5-HT1B receptor (unknown origin) assessed as inhibition of radioligand binding by radioligand competition binding assay
[5] = molecular target: Delta-type opioid receptor (Homo sapiens) (UniProt P41143); assay: Binding affinity to DOR (unknown origin) assessed as inhibition of radioligand binding by radioligand competition binding assay; conditions: concentration not given here
[6] = molecular target: T1, Beta-2 adrenergic receptor (Homo sapiens, UniProt P07550); assay: Antagonist activity at human beta2-adrenergic receptor expressed in CHO-K1 cells assessed as decrease in procaterol-induced cAMP accumulation after 20 mins by HTRF assay; assay type: functional, cell-based
How it was run: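 Contract functional assay on human beta2 receptor expressed in CHO cells, with antagonist mode against agonist-stimulated cAMP. Incubation 20 min at 37 °C in HBSS, 5 mM HEPES, 0.1% BSA, 100 µM IBMX, pH 7.4, with 0.40% DMSO vehicle. HTRF quantitation of cAMP accumulation; dose-response curves.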
Target sequence in this assay (P07550 whole entry): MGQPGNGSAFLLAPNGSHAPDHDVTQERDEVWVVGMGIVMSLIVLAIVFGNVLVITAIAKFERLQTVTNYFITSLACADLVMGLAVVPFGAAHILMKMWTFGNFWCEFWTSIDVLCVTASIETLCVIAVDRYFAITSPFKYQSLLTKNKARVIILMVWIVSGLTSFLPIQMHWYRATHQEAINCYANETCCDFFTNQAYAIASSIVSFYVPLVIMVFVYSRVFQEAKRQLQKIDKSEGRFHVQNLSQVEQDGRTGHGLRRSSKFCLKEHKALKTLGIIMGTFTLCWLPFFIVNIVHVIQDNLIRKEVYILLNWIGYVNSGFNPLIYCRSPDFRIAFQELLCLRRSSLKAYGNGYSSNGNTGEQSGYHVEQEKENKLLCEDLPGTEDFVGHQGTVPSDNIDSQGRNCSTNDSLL

[7] = molecular target: T1, Beta-2 adrenergic receptor; assay: Binding affinity to andrenergic beta2 receptor (unknown origin) assessed as inhibition of radioligand binding at 10 uM by radioligand competition binding assay
Target sequence in this assay (P07550 whole entry, looked up): as the sequence (P07550 whole entry) above

[8] = molecular target: T2, Beta-1 adrenergic receptor (Homo sapiens, UniProt P08588); assay: Binding affinity to andrenergic beta1 receptor (unknown origin) assessed as inhibition of radioligand binding at 10 uM by radioligand competition binding assay
[9] = molecular target: Muscarinic acetylcholine receptor M4 (Homo sapiens) (UniProt P08173); assay: Binding affinity to muscarinic M4 receptor (unknown origin) assessed as inhibition of radioligand binding by radioligand competition binding assay; conditions: concentration not given here
[10] = molecular target: Alpha-1A adrenergic receptor (Homo sapiens) (UniProt P35348); assay: Binding affinity to andrenergic alpha1A receptor (unknown origin) assessed as inhibition of radioligand binding by radioligand competition binding assay; conditions: concentration not given here
[11] = molecular target: Muscarinic acetylcholine receptor M5 (Homo sapiens) (UniProt P08912); assay: Binding affinity to muscarinic M5 receptor (unknown origin) assessed as inhibition of radioligand binding by radioligand competition binding assay; conditions: concentration not given here
Chain of Muscarinic acetylcholine receptor M5 (Homo sapiens) (P08912 whole entry): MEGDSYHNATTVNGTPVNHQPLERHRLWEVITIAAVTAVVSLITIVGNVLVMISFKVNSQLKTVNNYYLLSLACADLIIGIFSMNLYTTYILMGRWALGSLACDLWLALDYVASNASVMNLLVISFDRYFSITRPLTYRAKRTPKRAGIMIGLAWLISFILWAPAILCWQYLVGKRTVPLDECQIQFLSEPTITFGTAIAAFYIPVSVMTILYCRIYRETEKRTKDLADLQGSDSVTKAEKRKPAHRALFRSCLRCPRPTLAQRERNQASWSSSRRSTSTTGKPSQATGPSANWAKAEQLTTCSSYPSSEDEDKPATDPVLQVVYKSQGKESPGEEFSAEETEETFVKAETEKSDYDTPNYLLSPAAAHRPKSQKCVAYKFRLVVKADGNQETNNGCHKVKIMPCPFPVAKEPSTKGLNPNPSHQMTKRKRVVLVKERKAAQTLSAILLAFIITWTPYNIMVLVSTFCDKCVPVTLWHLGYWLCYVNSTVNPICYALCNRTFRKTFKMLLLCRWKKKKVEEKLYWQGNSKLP

[12] = molecular target: Alpha-1D adrenergic receptor (Homo sapiens) (UniProt P25100); assay: Binding affinity to andrenergic alpha1D receptor (unknown origin) assessed as inhibition of radioligand binding by radioligand competition binding assay; conditions: concentration not given here
[13] = molecular target: Mu-type opioid receptor (Homo sapiens) (UniProt P35372); assay: Binding affinity to MOR (unknown origin) assessed as inhibition of radioligand binding by radioligand competition binding assay; conditions: concentration not given here
[14] = molecular target: 5-hydroxytryptamine receptor 3A (Homo sapiens) (UniProt P46098); assay: Binding affinity to 5-HT3 receptor (unknown origin) assessed as inhibition of radioligand binding by radioligand competition binding assay; conditions: concentration not given here
[15] = molecular target: Alpha-2A adrenergic receptor (Homo sapiens, UniProt P08913); assay: Binding affinity to andrenergic alpha2A receptor (unknown origin) assessed as inhibition of radioligand binding by radioligand competition binding assay
[16] = molecular target: D(3) dopamine receptor (Homo sapiens) (UniProt P35462); assay: Binding affinity to dopamine D3 receptor (unknown origin) assessed as inhibition of radioligand binding by radioligand competition binding assay; conditions: concentration not given here
Chain of D(3) dopamine receptor (Homo sapiens) (P35462 whole entry): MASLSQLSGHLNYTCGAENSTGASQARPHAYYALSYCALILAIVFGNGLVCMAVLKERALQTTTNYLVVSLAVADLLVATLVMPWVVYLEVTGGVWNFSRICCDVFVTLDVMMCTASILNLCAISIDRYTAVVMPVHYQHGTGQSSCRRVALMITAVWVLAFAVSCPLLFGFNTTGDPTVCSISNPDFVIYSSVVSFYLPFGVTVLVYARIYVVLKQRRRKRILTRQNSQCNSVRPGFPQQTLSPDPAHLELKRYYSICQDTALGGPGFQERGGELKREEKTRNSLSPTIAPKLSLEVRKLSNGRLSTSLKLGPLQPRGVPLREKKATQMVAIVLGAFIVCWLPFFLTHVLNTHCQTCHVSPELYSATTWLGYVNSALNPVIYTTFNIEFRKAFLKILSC

[17] = molecular target: Alpha-2B adrenergic receptor (Homo sapiens) (UniProt P18089); assay: Binding affinity to andrenergic alpha2B receptor (unknown origin) assessed as inhibition of radioligand binding at 10 uM by radioligand competition binding assay
[18] = molecular target: Translocator protein (Homo sapiens) (UniProt P30536); assay: Binding affinity to PBR (unknown origin) assessed as inhibition of radioligand binding by radioligand competition binding assay; conditions: concentration not given here
Chain of Translocator protein (Homo sapiens) (P30536 whole entry): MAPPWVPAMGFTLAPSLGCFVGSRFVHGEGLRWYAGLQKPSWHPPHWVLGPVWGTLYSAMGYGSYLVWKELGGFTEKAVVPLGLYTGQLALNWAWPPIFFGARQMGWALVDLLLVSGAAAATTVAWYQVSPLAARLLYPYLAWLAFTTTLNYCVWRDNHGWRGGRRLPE

[19] = molecular target: T1, Beta-2 adrenergic receptor; assay: Displacement of [3H]-CGP-12177 from human beta2-adrenergic receptor
Target sequence in this assay (P07550 whole entry): as the sequence (P07550 whole entry) above

[20] = molecular target: 5-hydroxytryptamine receptor 1D (Homo sapiens, UniProt P28221); assay: Binding affinity to 5-HT1D receptor (unknown origin) assessed as inhibition of radioligand binding at 10 uM by radioligand competition binding assay
[21] = molecular target: 5-hydroxytryptamine receptor 2B (Homo sapiens, UniProt P41595); assay: Binding affinity to 5-HT2B receptor (unknown origin) assessed as inhibition of radioligand binding at 10 uM by radioligand competition binding assay
Chain of 5-hydroxytryptamine receptor 2B (P41595 whole entry): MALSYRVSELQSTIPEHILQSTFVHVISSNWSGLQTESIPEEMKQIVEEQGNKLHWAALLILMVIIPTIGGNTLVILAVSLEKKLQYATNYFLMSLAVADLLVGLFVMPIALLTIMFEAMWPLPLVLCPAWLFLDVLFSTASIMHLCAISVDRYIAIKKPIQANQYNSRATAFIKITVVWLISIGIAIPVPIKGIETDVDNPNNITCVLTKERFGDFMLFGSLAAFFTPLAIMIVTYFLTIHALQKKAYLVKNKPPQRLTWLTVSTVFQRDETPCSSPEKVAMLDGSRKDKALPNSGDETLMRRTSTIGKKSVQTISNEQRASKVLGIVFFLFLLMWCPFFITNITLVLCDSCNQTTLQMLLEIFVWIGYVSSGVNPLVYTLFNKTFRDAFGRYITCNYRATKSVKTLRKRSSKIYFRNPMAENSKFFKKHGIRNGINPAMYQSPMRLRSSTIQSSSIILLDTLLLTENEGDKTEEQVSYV

[22] = molecular target: T1, Beta-2 adrenergic receptor; assay: Binding affinity to andrenergic beta2 receptor (unknown origin) assessed as inhibition of radioligand binding by radioligand competition binding assay
Target sequence in this assay (P07550 whole entry): as the sequence (P07550 whole entry) above

[23] = molecular target: Beta-3 adrenergic receptor (Homo sapiens, UniProt P13945); assay: Binding affinity to andrenergic beta3 receptor (unknown origin) assessed as inhibition of radioligand binding at 10 uM by radioligand competition binding assay
[24] = molecular target: D(1B) dopamine receptor (Homo sapiens) (UniProt P21918); assay: Binding affinity to dopamine D5 receptor (unknown origin) assessed as inhibition of radioligand binding by radioligand competition binding assay; conditions: concentration not given here
Chain of D(1B) dopamine receptor (Homo sapiens) (P21918 whole entry): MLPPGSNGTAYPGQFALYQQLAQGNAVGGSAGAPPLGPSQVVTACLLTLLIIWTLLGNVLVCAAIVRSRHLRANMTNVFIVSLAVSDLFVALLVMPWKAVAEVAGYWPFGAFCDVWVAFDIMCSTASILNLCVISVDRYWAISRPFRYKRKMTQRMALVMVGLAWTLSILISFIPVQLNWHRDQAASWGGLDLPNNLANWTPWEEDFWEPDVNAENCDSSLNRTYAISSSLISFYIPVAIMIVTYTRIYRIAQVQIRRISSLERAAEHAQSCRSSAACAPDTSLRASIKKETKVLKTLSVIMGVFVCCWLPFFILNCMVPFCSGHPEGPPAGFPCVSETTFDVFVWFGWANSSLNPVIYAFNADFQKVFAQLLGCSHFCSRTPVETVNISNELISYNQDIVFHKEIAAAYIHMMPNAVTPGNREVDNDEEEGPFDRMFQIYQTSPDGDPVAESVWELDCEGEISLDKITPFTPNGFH

[25] = molecular target: T2, Beta-1 adrenergic receptor; assay: Binding affinity to andrenergic beta1 receptor (unknown origin) assessed as inhibition of radioligand binding by radioligand competition binding assay
[26] = molecular target: Histamine H4 receptor (Homo sapiens) (UniProt Q9H3N8); assay: Binding affinity to histamine H4 receptor (unknown origin) assessed as inhibition of radioligand binding by radioligand competition binding assay; conditions: concentration not given here
[27] = molecular target: D(1A) dopamine receptor (Homo sapiens) (UniProt P21728); assay: Binding affinity to dopamine D1 receptor (unknown origin) assessed as inhibition of radioligand binding by radioligand competition binding assay; conditions: concentration not given here
Chain of D(1A) dopamine receptor (Homo sapiens) (P21728 whole entry): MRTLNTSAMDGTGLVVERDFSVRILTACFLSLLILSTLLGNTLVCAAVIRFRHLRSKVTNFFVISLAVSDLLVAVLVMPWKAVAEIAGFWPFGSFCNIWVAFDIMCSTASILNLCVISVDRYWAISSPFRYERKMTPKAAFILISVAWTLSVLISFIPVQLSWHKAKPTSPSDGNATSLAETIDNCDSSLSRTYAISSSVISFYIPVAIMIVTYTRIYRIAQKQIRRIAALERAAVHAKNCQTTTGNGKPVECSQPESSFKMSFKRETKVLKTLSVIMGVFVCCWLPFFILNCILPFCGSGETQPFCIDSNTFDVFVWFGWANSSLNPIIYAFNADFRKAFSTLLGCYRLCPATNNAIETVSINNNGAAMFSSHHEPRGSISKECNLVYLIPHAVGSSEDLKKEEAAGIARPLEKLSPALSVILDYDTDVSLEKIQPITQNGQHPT

[28] = molecular target: Sodium-dependent noradrenaline transporter (Homo sapiens) (UniProt P23975); assay: Binding affinity to NET (unknown origin) assessed as inhibition of radioligand binding by radioligand competition binding assay; conditions: concentration not given here
[29] = molecular target: Sodium-dependent dopamine transporter (Homo sapiens) (UniProt Q01959); assay: Binding affinity to DAT (unknown origin) assessed as inhibition of radioligand binding by radioligand competition binding assay; conditions: concentration not given here
[30] = molecular target: Histamine H3 receptor (Homo sapiens) (UniProt Q9Y5N1); assay: Binding affinity to histamine H3 receptor (unknown origin) assessed as inhibition of radioligand binding by radioligand competition binding assay; conditions: concentration not given here
[31] = molecular target: 5-hydroxytryptamine receptor 6 (Homo sapiens, UniProt P50406); assay: Binding affinity to 5-HT6 receptor (unknown origin) assessed as inhibition of radioligand binding by radioligand competition binding assay
Chain of 5-hydroxytryptamine receptor 6 (P50406 whole entry): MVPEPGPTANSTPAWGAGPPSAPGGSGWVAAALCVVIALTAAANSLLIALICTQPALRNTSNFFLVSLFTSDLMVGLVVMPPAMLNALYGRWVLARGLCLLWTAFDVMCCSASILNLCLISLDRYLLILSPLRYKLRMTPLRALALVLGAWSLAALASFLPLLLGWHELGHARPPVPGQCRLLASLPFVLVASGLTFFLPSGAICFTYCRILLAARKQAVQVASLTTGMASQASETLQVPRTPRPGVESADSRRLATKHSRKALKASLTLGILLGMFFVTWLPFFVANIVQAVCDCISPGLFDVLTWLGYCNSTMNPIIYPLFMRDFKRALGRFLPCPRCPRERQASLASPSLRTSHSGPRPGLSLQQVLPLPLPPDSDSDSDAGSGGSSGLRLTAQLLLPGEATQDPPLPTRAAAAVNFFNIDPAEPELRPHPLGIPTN

[32] = molecular target: Muscarinic acetylcholine receptor M3 (Homo sapiens) (UniProt P20309); assay: Binding affinity to muscarinic M3 receptor (unknown origin) assessed as inhibition of radioligand binding by radioligand competition binding assay; conditions: concentration not given here

Chain of 5-hydroxytryptamine receptor 7 (P34969 whole entry): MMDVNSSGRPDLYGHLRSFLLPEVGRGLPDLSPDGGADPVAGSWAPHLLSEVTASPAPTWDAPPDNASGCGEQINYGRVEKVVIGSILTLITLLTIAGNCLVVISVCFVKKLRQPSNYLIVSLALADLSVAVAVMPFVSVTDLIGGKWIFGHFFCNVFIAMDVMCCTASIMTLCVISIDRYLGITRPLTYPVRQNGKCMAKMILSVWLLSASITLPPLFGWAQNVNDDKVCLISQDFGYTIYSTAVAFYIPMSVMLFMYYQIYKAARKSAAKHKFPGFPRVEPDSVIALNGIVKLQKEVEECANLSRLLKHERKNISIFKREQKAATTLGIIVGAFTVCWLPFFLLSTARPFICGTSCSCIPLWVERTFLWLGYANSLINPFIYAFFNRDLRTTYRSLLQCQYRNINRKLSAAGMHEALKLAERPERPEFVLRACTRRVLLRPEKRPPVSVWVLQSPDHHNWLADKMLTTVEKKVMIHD

Work on `COc1cc2c3c(c1OC)-c1ccccc1[C@@H](O)[C@@H]3NCC2` yielded a Ki [1] of 120 nM, an inhibition [2] of under 50% and a Ki [3] of 71 nM. It also gave a Ki [4] of 1210 nM, an inhibition [5] of under 50% and an IC50 [6] of 6.9 nM. For the same compound, the inhibition [7] was over 50%, the inhibition [8] was over 50% and the inhibition [9] was under 50%. For the same compound, the inhibition [10] was under 50%, the inhibition [11] was under 50% and the inhibition [12] was under 50%. It also gave an inhibition [13] of under 50%, an inhibition [14] of under 50% and a Ki [15] of 1150 nM. For the same compound, the inhibition [16] was under 50%, the inhibition [17] was over 50% and the inhibition [18] was under 50%. For the same compound, the IC50 [19] was 1.4 nM, the inhibition [20] was over 50% and the inhibition [21] was over 50%. For the same compound, the Ki [22] was 13 nM, the inhibition [23] was over 50% and the inhibition [24] was under 50%. It also gave a Ki [25] of 19 nM, an inhibition [26] of under 50% and an inhibition [27] of under 50%. The inhibition [28] was under 50%, the inhibition [29] was under 50% and the inhibition [30] was under 50%. For the same compound, the Ki [31] was 862 nM and the inhibition [32] was under 50%.
